The structures appear in SMILES notation.

A short description of the data set: Toxicity liver stage against HepG2, at 10uM. It counts as cell-based. More on the design: test concentration 10 uM, cell line HepG2-A16-CD81EGFP. The note with it: human, HepG2-A16-CD81EGFP cells; read-out: INHIBITION
Put shortly:
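Uninfected HepG2-A16-CD81EGFP cells, 3 × 10^3 per well, 1536-well, plated on prespotted compound at 10 μM final, parasite-free screening media added to match infected plates; puromycin 10 μM positive, DMSO 0.5% negative; run in parallel with 48 h PbLuc assay at 37 °C, 5% CO2; viability by CellTiter-Glo luminescence, normalized to controls.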
With `O=C(CCNC(=O)c1ccc(Cl)cc1)NCc1nc(C2CC2)no1`, the cytotoxicity at 10 µM came to 0.648%.
For `COc1ccc(-c2cc(C[C@@H]3C[C@H](N(C)C)C3(C)C)no2)cc1` the value was -1.3%; for `O=C(NC[C@@H]1CCCO1)c1cccnc1N1CCCC1c1ccccn1` (some centres undefined), -1.08%.
`Cc1nn(-c2ncnc3[nH]cnc23)c2c1C(C(C)C)CC(=O)N2` (centres undefined): the cytotoxicity at 10 µM came out at 10.8%.
In the case of `COC(=O)CNC(=O)c1cn(-c2ccccn2)c(=O)c2ccccc12`, the cytotoxicity at 10 µM was determined as 0.0537%.
Regarding `O=C(NCCc1nccs1)[C@H](c1ccccc1)n1cnnn1`, the cytotoxicity at 10 µM was -0.607%.
For `CSCC(C)(O)CNC(=O)c1cc(Cl)ccc1Cl` (centres undefined) the value was 9.88%; for `CCOCC(=O)N1C[C@H]2CN(CC3CC3)C(=O)[C@H]2C1`, 3.94%; for `CC(C)NC(=O)N1CCCC2(CCN(c3ccccc3)C2=O)C1` (centres undefined), -2.22%.
For `CN(C)CCO[C@H]1CN(C(=O)c2ccc3c(c2)OCO3)[C@@H]2COC[C@H]12` the value was -151%; for `NC(=O)N1CC[C@H]2CO[C@H](CNC(=O)c3ccnnc3)[C@H]2C1`, -4.7%; for `CC(C)c1nc(-c2cc(C(=O)NCCCO)c3ccccn23)cs1`, 9.7%.
Then `O=C(c1ccoc1)N1C[C@H]2CC[C@@]3(N=C(c4ccccc4)NC3=O)[C@H]2C1`, with 6.79%; and `Cn1cc(CN2CC[C@@H]3O[C@H](C(=O)N4CCOCC4)C[C@@H]32)cn1`, with -8.08%; and `O=C(N[C@@H]1CN(Cc2ccc3c(c2)OCO3)[C@@H]2CCCO[C@@H]21)C1CC1`, with 2.06%.
As to `Cc1cc(-c2ccc(=O)n(CCNC(=O)C3CC3)n2)c(C)o1`, the cytotoxicity at 10 µM is -10.2%.
In the case of `CC(=O)N1CCC(C(=O)c2cnn(-c3ccccc3)c2N)C1` (centres undefined), the cytotoxicity at 10 µM amounted to 5.54%.
With `Cc1ncc(-c2ccncc2)c(C2CCN(C(=O)c3ccco3)CC2)n1`, the cytotoxicity at 10 µM was found to be 4%.
`CNC(=O)C1CN(Cc2cc(C)on2)CCN(C(C)=O)C1` (centres undefined): the cytotoxicity at 10 µM was -3.02%.
For `Cc1ncsc1C(=O)N1CCC(c2ncncc2-c2ccnc(N)c2)C1` (centres undefined) the value was -0.197%; for `CC1(C(=O)N2CCN(C3CCCC3)CC2)CNCCO1` (centres undefined), 6.26%; for `COC(=O)c1c(C(F)(F)F)cnc(OC)c1Cl`, 7.03%.
Take `CC(O)CN1CCN(Cc2cccc(C#N)c2)CC1` (centres undefined): the cytotoxicity at 10 µM was 9.56%.
Turning to `Cc1noc(CN(CCO)Cc2cc(Br)ccc2F)n1`, the cytotoxicity at 10 µM stood at 2.2%.
For `O=S1(=O)CCC(c2nnc(-c3cnc4onc(C5CCCC5)c4c3)o2)C1` (centres undefined), the cytotoxicity at 10 µM came to 1.84%.
Take `COCCCN1Cc2cccc(NC(=O)C(C)(C)C)c2C1`: the cytotoxicity at 10 µM worked out at 2.06%.
For the compound `CCC(C)NC(=O)Nc1cccc(OCCCC#N)c1` (centres undefined), the cytotoxicity at 10 µM was -2.01%.
For `CCOCCS(=O)(=O)Cc1ccn(-c2cccc(F)c2)n1` the value was 4.48%.
Take `Cn1cc(C(=O)CC2CCCN2C(=O)c2ccc3[nH]ncc3c2)cn1` (centres undefined): the cytotoxicity at 10 µM is -2.53%.
On to `CN(C)C(C(=O)NCC1(O)CCCCC1)c1c(F)cccc1F` (centres undefined), for which the cytotoxicity at 10 µM was -5.52%.
As for `O=S(=O)(c1c(F)cccc1F)N1CCCC1c1nnc2n1CCCCC2` (centres undefined), the cytotoxicity at 10 µM came to 11.2%.
As for `CCC(Nc1nc(C(F)(F)F)nc2ccccc12)C(=O)O` (centres undefined), the cytotoxicity at 10 µM amounted to 3.75%.
For `N#Cc1ccc(CNC(=O)NC2CCCN(c3ncccn3)C2)cc1` (centres undefined), the cytotoxicity at 10 µM stood at 5.38%.
On to `CC(OCCCNC(=O)c1cccnc1O)c1ccccc1` (centres undefined), for which the cytotoxicity at 10 µM was 4.88%.
In the case of `CN(CCNc1cc(N2CCCC2CO)ncn1)Cc1ccccc1` (centres undefined), the cytotoxicity at 10 µM came out at 15.7%.
With `c1ccc(-c2nc(CN3CCn4c(nnc4C4CC4)C3)no2)cc1`, the cytotoxicity at 10 µM was -3.47%.
As for `CN1CCN(C(=O)C2CCCN2c2ncnc3ccsc23)CC1` (centres undefined), the cytotoxicity at 10 µM was found to be 9.19%.
As to `COc1cc(C)nc(N2CCN(C(C)c3nc(C4CC4)no3)CC2)n1` (centres undefined), the cytotoxicity at 10 µM was 1.46%.
Consider `O=C(NCCNC(=O)c1ccc(Br)cc1)c1ccc(O)cc1`, for which the cytotoxicity at 10 µM is -0.988%.
Regarding `O=C(NCCCO)Nc1ccccc1`, the cytotoxicity at 10 µM is 1.52%.
For `Cc1cc(C(=O)N2CCCC(N3CCNC3=O)C2)nn1C(C)(C)C` (centres undefined) the value was -1.44%; for `CCOc1ccc(C(=O)N(C)C)cc1NC(=O)c1ccsc1`, -0.12%; for `COc1ccc(CNc2nnc(CC(C)(C)C)o2)cc1C#N`, -10.1%.
For `Cn1cc(-c2cccc(CNC(=O)N3CCC[C@@H]3CO)c2)cn1`, the cytotoxicity at 10 µM is -5.89%.
For `O=C(C1CCCOC1)N1CCCc2ccccc21` (centres undefined) the value was 10.1%.
Turning to `O=S(=O)(NC1CCC2(CC1)OCCO2)c1cccc(Br)c1`, the cytotoxicity at 10 µM was -5.65%.
For `Cc1csc(NC(=O)NCCCN2CCC(C(N)=O)CC2)n1`, the cytotoxicity at 10 µM worked out at 2.48%.
Then `CCC(C)NS(=O)(=O)Cc1cccc(NC(=O)C2=CCCC2)c1` (centres undefined), with -0.217%; and `CC(C)(C)OC(=O)N1CCN(S(=O)(=O)CCCC#N)C2(CCCCC2)C1`, with -6.1%.
Then `Cc1noc2ncc(S(=O)(=O)Nc3cc(C(C)(C)C)n[nH]3)cc12`, with 3.26%.
In the case of `CCS(=O)(=O)CCNC(=O)NCc1ccccc1-n1cccn1`, the cytotoxicity at 10 µM stood at 4.87%.
Then `CCOc1ccc(C#N)cc1NC(=O)N1CCCC(NC(=O)CC)C1` (centres undefined), with 0.711%.
`O=C(CCc1ccccc1)Nc1ncccc1OC(F)F`: the cytotoxicity at 10 µM was -3.45%.
On to `O=C(CCCn1cncn1)NC1(c2ccccc2)CCC1`, for which the cytotoxicity at 10 µM was -11.5%.
For `Cc1cccc(N2CCN(C(=O)CN3CCN(CCO)CC3)CC2)c1` the value was -15.5%; for `CC(C)Cc1cc(C(=O)NCc2nnc[nH]2)[nH]n1`, -2.95%.
Turning to `COc1ccccc1-c1ncc(CN2CCCC(CCC(N)=O)C2)s1` (centres undefined), the cytotoxicity at 10 µM was -6.34%.
With `CC(C)(C)c1ncc(C(=O)N2CCN(C(=O)c3ccc[nH]3)CC2)c(O)n1`, the cytotoxicity at 10 µM is -6.74%.
For the compound `CCN(CCOc1ccc(F)cc1)C(=O)c1ccncc1Cl`, the cytotoxicity at 10 µM is -3.35%.
As to `COc1cccc2c1OCC(CNC(=O)Cc1csc(C(C)=O)c1)C2` (centres undefined), the cytotoxicity at 10 µM was -146%.
As to `Cc1ccc(C#N)c(N2CCC3(CCCN(C4CCOCC4)C3=O)C2)n1` (centres undefined), the cytotoxicity at 10 µM was -125%.
For `CC(C)Oc1cc(N2CC[C@@H](N3CCOCC3)[C@H](O)C2)nc(N)n1` the value was -2.32%.
In the case of `CCn1c(C2CCCN(Cc3ccc4ccccc4n3)C2)nn(C)c1=O` (centres undefined), the cytotoxicity at 10 µM is 0.687%.
As to `CCCn1ncc(C(=O)N2CCN(C3Cc4ccccc4C3)CC2)c1C`, the cytotoxicity at 10 µM was -139%.
In the case of `O=C(C1CC1)N1CCCN(c2ncnc3c2CCNCC3)CC1`, the cytotoxicity at 10 µM amounted to 5.52%.
Turning to `O=C(NCCC1COc2ccccc2O1)c1ccc(-c2cc[nH]n2)nc1` (centres undefined), the cytotoxicity at 10 µM was -6.84%.
Then `O=C(N[C@@H]1CCCNC1)C1(Oc2ccc(Cl)cc2)CCNCC1`, with -4.73%; and `O=C(O)CNc1cc(-c2cc(C(=O)NC3CC3)ccn2)c2cc[nH]c2n1`, with -5.2%.
For `CN(CC(C)(C)C)c1ccc(C(=O)NCCCc2ccccn2)cn1` the value was -49.1%; for `CCC1CN(C(=O)c2cccnc2O)CCC(=O)N1Cc1ccccc1` (centres undefined), 3.65%; for `CC1(C(=O)NCc2cccnc2Oc2ccc(F)cc2F)CCCNC1` (centres undefined), -5.68%.
With `Cc1ccc([C@@H]2CN(C(=O)c3ccc[nH]3)C[C@H]2NC(=O)C2CC2)cc1`, the cytotoxicity at 10 µM is -21.5%.
Then `COc1c(C2CCCN2C(=O)c2csc(C3CC3)n2)c(C)nn1C` (centres undefined), with 4.53%; and `O=C(CCOc1ccccc1F)N1CCCCC1Cn1cccn1` (centres undefined), with -4.47%; and `CC(C)Oc1ccc(C(=O)N2CCCCC2Cn2cccn2)cn1` (centres undefined), with -14.9%.
As for `CCn1ccnc1CN1CCCN(C(=O)c2cnn(C)c2)CC1`, the cytotoxicity at 10 µM was -7.25%.
With `Cc1cc(C)c(CNC(=O)N2CCN(c3ccncc3)CC2)c(=O)[nH]1`, the cytotoxicity at 10 µM is -3.57%.
For `Cc1ccccc1C(=O)Nc1cnn(CCN2CCOCC2)c1` the value was -11.7%.
Consider `CCc1nc(CN2CCCC(NCc3nc4ccccc4o3)C2)no1` (centres undefined), for which the cytotoxicity at 10 µM is -3.81%.
On to `CS(=O)(=O)c1ccc(CNC(=O)Nc2cn[nH]c2)cc1`, for which the cytotoxicity at 10 µM is -1.88%.
Then `O=C(c1cnc(-c2cnccn2)s1)N1CCCC1Cn1cccn1` (centres undefined), with -3.99%; and `O=C(CCOCC(F)(F)F)N1CCCC1c1noc(C2CC2)n1` (centres undefined), with 0.111%.
For the compound `c1ccc(-c2noc(CN3CCOC(Cn4cccn4)C3)n2)nc1` (centres undefined), the cytotoxicity at 10 µM was -15%.
For `C[C@@H](NC(=O)c1cccs1)c1onc(-c2cccnc2)c1C(=O)O` the value was 6.09%.
Turning to `Cc1nc(Nc2cnccn2)cc(C2CN(C(C)C)C2)n1`, the cytotoxicity at 10 µM is -27.1%.
For `c1cc(CNCC2Cn3nncc3CO2)co1` (centres undefined) the value was 7.8%; for `CN(C)CCN1CCCC12CCN(C(=O)c1ccco1)CC2`, 1.49%; for `Cc1ccc(CN2C[C@@H]3[C@@H](C(=O)NCC4CC4)CCS(=O)(=O)[C@@H]3C2)cc1`, -4%.
For `Cc1cnc(N2C[C@H]3CCN(CC4CC4)C[C@H]3C2)nc1`, the cytotoxicity at 10 µM was 6.34%.
Turning to `CCO[C@H]1CO[C@@]2(CCN(Cc3ccc4c(c3)OCO4)C2)C1`, the cytotoxicity at 10 µM came out at 0.493%.
Consider `COc1ccc(CN2C[C@@H](OCc3csc(C)n3)[C@H]3COC[C@H]32)cc1`, for which the cytotoxicity at 10 µM is -17.3%.
As to `CC(NCc1cccc(C#N)c1)c1ccccn1` (centres undefined), the cytotoxicity at 10 µM was -9.61%.
As to `CCOCC1CN(Cc2cccnc2)Cc2nn(C)cc21` (centres undefined), the cytotoxicity at 10 µM was -81.6%.
For `Cc1noc(C)c1CN1CCOC2(CCCN(c3ncccn3)C2)C1` (centres undefined), the cytotoxicity at 10 µM turned out to be 8.27%.

The values above are taken from ChEMBL document CHEMBL4513216, “Probing the Open Global Health Chemical Diversity Library for Multistage-Active Starting Points for Next-Generation Antimalarials” (ACS Infect Dis, 2020).
